{
  "source": "paper PMC9200056",
  "about": "(Chemical Science, 2022)",
  "assay_type_in_all_cases": "biochemical",
  "key": {"[1]": {"target": "T1, fXa (factor Xa) (Homo sapiens, UniProt P00742)", "T1 sequence (P00742 235-488 limits assumed)": "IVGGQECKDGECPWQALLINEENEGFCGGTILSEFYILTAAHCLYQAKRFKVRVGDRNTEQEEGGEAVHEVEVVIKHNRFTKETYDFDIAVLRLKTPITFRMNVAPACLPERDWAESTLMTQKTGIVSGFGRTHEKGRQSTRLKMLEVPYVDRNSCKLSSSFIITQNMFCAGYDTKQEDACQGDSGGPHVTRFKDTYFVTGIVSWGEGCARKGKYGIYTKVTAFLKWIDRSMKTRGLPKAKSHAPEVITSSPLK", "T1 sequence (P00742 41-179 partner limits assumed)": "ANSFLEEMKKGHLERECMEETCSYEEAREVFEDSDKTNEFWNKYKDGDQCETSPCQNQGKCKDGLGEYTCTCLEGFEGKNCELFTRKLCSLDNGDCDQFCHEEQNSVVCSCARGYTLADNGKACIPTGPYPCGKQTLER", "assay": "Initial substrate screening", "settings": "1 μM substrate, relative to SMX15", "in_short": "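ACC fluorogenic substrates at 1 μM final, from 10 mM stocks diluted 100-fold in DMSO. fXa (7–100 nM, set per substrate for adequate signal) preincubated 15 min at 37 °C in 20 mM Tris, 150 mM NaCl, 5 mM CaCl2, pH 7.4. Hydrolysis read for 30 min at 37 °C (ex 355, em 460 nm). Linear-phase RFU s−1 normalised to equal enzyme activity, averaged over at least two repeats.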"}, "[2]": {"target": "APC (activated protein C) (Homo sapiens, UniProt P04070)", "sequence (P04070 212-461 limits assumed)": "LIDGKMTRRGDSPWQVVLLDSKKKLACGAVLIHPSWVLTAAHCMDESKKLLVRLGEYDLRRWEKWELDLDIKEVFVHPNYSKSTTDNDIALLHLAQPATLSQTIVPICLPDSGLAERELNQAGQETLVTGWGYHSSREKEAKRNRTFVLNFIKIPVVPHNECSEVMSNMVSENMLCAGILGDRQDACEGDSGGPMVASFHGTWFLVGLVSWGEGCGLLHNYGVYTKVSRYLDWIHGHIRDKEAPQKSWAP", "sequence (P04070 43-197 partner limits assumed)": "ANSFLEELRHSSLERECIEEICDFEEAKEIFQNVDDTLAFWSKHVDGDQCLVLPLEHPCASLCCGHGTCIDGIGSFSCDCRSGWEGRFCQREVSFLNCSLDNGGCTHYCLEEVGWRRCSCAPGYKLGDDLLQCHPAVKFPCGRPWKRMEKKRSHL", "assay": "Initial substrate screening", "settings": "for increase in activity on exchanging L-Nle(O-Bzl) (SMA4) at P3: initial screening, 1 μM substrate, relative to SMA4", "in_short": "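Plasma-derived human APC (thrombin–thrombomodulin-activated) was preincubated 15 min at 37 °C in Tris/NaCl/CaCl2 buffer, pH 7.4, then added to ACC substrates at 1 μM final. Final APC was 50–90 nM, chosen per substrate set. ACC release was read at 355/460 nm for 30 min. Rates (RFU s−1) came from the linear portion and were adjusted to equal enzyme activity; at least 2 repeats were averaged.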"}, "[3]": {"target": "T1, fXa (factor Xa)", "assay": "Substrate kinetics", "in_short": "(§1)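 Purified plasma-derived human enzymes were preincubated 15 min at 37 °C in Tris/NaCl/CaCl2 buffer, pH 7.4. They were added to eight serially diluted ACC substrate concentrations (4.68 nM–741 μM overall). ACC release was followed at 355/460 nm for 30 min at 37 °C to derive kcat, KM and kcat/KM; at least duplicate runs were averaged.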"}, "[4]": {"target": "T2, thrombin (Homo sapiens, UniProt P00734)", "assay": "Inhibition kinetics", "settings": "ratio of kobs/I values"}, "[5]": {"target": "T2, thrombin", "assay": "Substrate kinetics", "settings": "ratio of kcat/KM values", "in_short": "as §1"}, "[6]": {"target": "T1, fXa (factor Xa)", "assay": "Inhibition kinetics", "settings": "ratio of kobs/I values"}, "[7]": {"tested_on": "APC in human plasma", "assay": "APC labeling by fluorescent ABP in human plasma", "settings": "EDTA plasma diluted 7.5 times, probe 20 μM, 60 min, 37 °C; SDS–PAGE", "in_short": "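Human plasma from EDTA-anticoagulated whole blood, diluted 7.5-fold in 20 mM Tris, 150 mM NaCl, 5 mM CaCl2, pH 7.4, mixed 1:1 with APC-directed Cy5 probe (1–20 μM), 60 min, 37 °C. SDS/DTT reduction at 95 °C for 5 min, then 12% SDS–PAGE and nitrocellulose blot. Chicken anti-protein C for 7 h, then Alexa 488 secondary. Cy5 imaged at 658 nm, antibody at 488 nm. At least 3 replicates.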"}, "[8]": {"tested_on": "thrombin in human plasma", "assay": "Thrombin labeling by fluorescent ABP in human plasma", "settings": "EDTA plasma diluted 7.5 times, probe 20 μM, 60 min, 37 °C; SDS–PAGE", "in_short": "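Human plasma from EDTA-anticoagulated whole blood, diluted 7.5-fold in Tris/NaCl/5 mM CaCl2 buffer, pH 7.4, incubated 1:1 with thrombin-directed Cy7 probe (1–20 μM) for 60 min at 37 °C. Reduced in SDS/DTT at 95 °C, run on 12% SDS–PAGE and blotted. Sheep anti-fII for 7 h, then Alexa 680 secondary. Cy7 imaged at 784 nm, antibody at 658 nm. At least 3 replicates.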"}},
  "note": "Non-standard residues stand in square brackets, D forms with d. *: point of attachment. 1Nal = N[C@@H](Cc1cccc2ccccc12)C(=O)O; ACC = NC(=O)Cc1cc(=O)oc2cc(N*)ccc12; Igl = N[C@H](C(=O)O)C1Cc2ccccc2C1; hArg = N=C(N)NCCCC[C@H](N)C(=O)O; Dab = NCC[C@H](N)C(=O)O; Cbz = O=C(OCc1ccccc1)*",
  "data": [
    {"substance": "Ac-Arg(NO2)-hArg-1-Nal-Arg-AC C [SMX13]", "values": [
      {"measurement": "change of overall activity on replacing D-Pro (SMX15) at P4", "setting": "[1]", "value": "only a slight decrease in the overall activity"}
    ]},
    {"substance": "Ac-Gln-hArg-1-Nal-Arg-AC C [SMX14]", "values": [
      {"measurement": "change of overall activity on replacing D-Pro (SMX15) at P4", "setting": "[1]", "value": "only a slight decrease in the overall activity"}
    ]},
    {"substance": "Ac-K[Dab](Cbz)[Igl]R-{ACC} (SMILES CC(=O)N[C@@H](CCCCN)C(=O)N[C@@H](CCNC(=O)OCc1ccccc1)C(=O)N[C@H](C(=O)N[C@@H](CCCNC(=N)N)C(=O)Nc1ccc2c(CC(N)=O)cc(=O)oc2c1)C1Cc2ccccc2C1) [SMA5]", "values": [
      {"measurement": "cleaved more efficiently than the best natural substrate (SMA54)", "setting": "[2]; relative to SMA54", "value": "approximately 50 fold"}
    ]},
    {"substance": "Ac-Lys-Agp-Lys(2-Cl-Z)-Arg-AC C [SMA2]", "values": [
      {"measurement": "increase in activity on exchanging L-Nle(O-Bzl) (SMA4) at P3", "setting": "[2]", "value": 22, "unit": "fold"}
    ]},
    {"substance": "Ac-Lys-Dab(Z )-Lys(2-Cl-Z)-Arg-AC C [SMA1]", "values": [
      {"measurement": "increase in activity on exchanging L-Nle(O-Bzl) (SMA4) at P3", "setting": "[2]", "value": 13, "unit": "fold"}
    ]},
    {"substance": "Ac-Lys-Glu(Bzl)-Lys(2-Cl-Z)-Arg-AC C [SMA3]", "values": [
      {"measurement": "increase in activity on exchanging L-Nle(O-Bzl) (SMA4) at P3", "setting": "[2]", "value": 5.5, "unit": "fold"}
    ]},
    {"substance": "Ac-M[hArg][1Nal]R-{ACC} (SMILES CSCC[C@H](NC(C)=O)C(=O)N[C@@H](CCCCNC(=N)N)C(=O)N[C@@H](Cc1cccc2ccccc12)C(=O)N[C@@H](CCCNC(=N)N)C(=O)Nc1ccc2c(CC(N)=O)cc(=O)oc2c1) [SMX61]", "values": [
      {"measurement": "increase of the kcat/KM value on exchanging D-Pro at P4 (SMX15) for L-Met", "setting": "[3]; fXa, relative to SMX15", "value": 55, "unit": "%"}
    ]},
    {"substance": "Ac-[dP][hArg][1Nal]R-{ACC} (SMILES CC(=O)N1CCC[C@@H]1C(=O)N[C@@H](CCCCNC(=N)N)C(=O)N[C@@H](Cc1cccc2ccccc12)C(=O)N[C@@H](CCCNC(=N)N)C(=O)Nc1ccc2c(CC(N)=O)cc(=O)oc2c1) [SMX15]", "values": [
      {"measurement": "times more hydrolyzed by fXa than by thrombin", "setting": "[3]; ratio of kcat/KM values", "value": 358, "unit": "times"}
    ]},
    {"substance": "Ac–hCha–Cys(MeBzl)–Pip–Arg^P(OPh)2 [I-SMII22]", "values": [
      {"measurement": "kobs/I selectivity: thrombin inhibition more rapid than APC", "setting": "[4]", "value": 348, "unit": "fold"},
      {"measurement": "kobs/I selectivity: thrombin inhibition more rapid than fXa", "setting": "[4]", "value": 2087, "unit": "fold"}
    ]},
    {"substance": "Ac–hCha–Cys(MeBzl)–Pip–Arg–ACC [SMII22]", "values": [
      {"measurement": "kcat/KM selectivity for thrombin over APC", "setting": "[5]", "value": 3383, "unit": "fold"},
      {"measurement": "kcat/KM selectivity for thrombin over fXa", "setting": "[5]", "value": 162, "unit": "fold"}
    ]},
    {"substance": "Cy3–6-Ahx–DPro–hArg–1-Nal–Arg^P(OPh)2 [P-SMX152]", "values": [
      {"measurement": "inhibition of APC less efficient than fXa", "setting": "[6]", "value": 75, "unit": "fold"}
    ]},
    {"substance": "Cy5–6-Ahx–Lys–Dab(Z)–Lys–Arg^P(OPh)2 [P-SMA172]", "values": [
      {"measurement": "off-target labeling in human plasma at 20 μM probe", "setting": "[7]", "value": "only minor additional labeling between 25 and 35 kDa"}
    ]},
    {"substance": "Cy7–6-Ahx–hCha–Cys(MeBzl)–Pip–Arg^P(OPh)2 [P-SMII222]", "values": [
      {"measurement": "selectivity of thrombin labeling in human plasma at 20 μM probe", "setting": "[8]", "value": "selectivity was maintained with thrombin labeling"}
    ]}
  ]
}
